Calls of active or inactive are those of the source. The calls are words filed in the database; no cut-off is given here.
How the values were obtained:
[1] = molecular target: ADP-ribosyl cyclase/cyclic ADP-ribose hydrolase 1 (Homo sapiens) (UniProt P28907); assay: Inhibition of human CD38 at 100 uM by HPLC analysis relative to control
Method in brief: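 Human CD38 with inhibitor at 100 µM, given as percent inhibition. Enzyme activity is measured by HPLC at 20 µM NAD+: isocratic C18 separation (10 mM ammonium phosphate pH 5.5, 1.2% (v/v) acetonitrile, 1 mL/min) with detection at 260 nm, plus radiodetection when [14C]NAD+ is added.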

Schistosoma mansoni [2] = assay: Inhibition of recombinant Schistosoma mansoni NACE using 1, N6-etheno NAD+ as substrate at 100 uM by fluorometric analysis relative to control
Method in brief: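 Single-point screen at 100 µM inhibitor against recombinant SmNACE with ε-NAD+ substrate. Initial-rate fluorescence of ε-ADP-ribose is read (ex 310 nm, em 410 nm) at 37 °C in 10 mM potassium phosphate pH 7.4 with 0.05% (w/v) emulphogen, and expressed as percent inhibition.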

[3] = Inhibition of recombinant Schistosoma mansoni NACE using 1, N6-etheno NAD+ as substrate by fluorometric analysis
Method in brief: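 Continuous fluorometric read of recombinant SmNACE turning over ε-NAD+ to ε-ADP-ribose (ex 310 nm, em 410 nm), at 37 °C in 10 mM potassium phosphate pH 7.4 with 0.05% (w/v) emulphogen. Initial rates are taken at 6 inhibitor concentrations. IC50 comes from non-linear regression of residual activity against log[inhibitor]. Values are means of three independent determinations.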

[4] = molecular target: T1, ADP-ribosyl cyclase/cyclic ADP-ribose hydrolase 1 (Homo sapiens, UniProt P28907); assay: Inhibition of human CD38 by HPLC analysis
T1 sequence (P28907 whole entry): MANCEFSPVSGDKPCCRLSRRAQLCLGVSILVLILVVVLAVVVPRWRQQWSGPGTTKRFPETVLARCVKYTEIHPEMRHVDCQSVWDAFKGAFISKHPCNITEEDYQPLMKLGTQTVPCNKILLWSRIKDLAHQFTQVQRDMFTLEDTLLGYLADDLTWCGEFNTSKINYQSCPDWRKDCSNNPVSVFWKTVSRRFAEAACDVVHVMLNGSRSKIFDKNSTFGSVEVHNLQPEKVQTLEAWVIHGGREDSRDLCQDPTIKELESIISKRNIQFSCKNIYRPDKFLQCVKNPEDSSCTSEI

[5] = Selectivity ratio of IC50 for human CD38 to IC50 for recombinant Schistosoma mansoni NACE
Schistosoma mansoni [6] = assay: Inhibition of recombinant Schistosoma mansoni NACE using NAD+ as substrate at 100 uM by HPLC analysis relative to control
Method in brief: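 HPLC assay for recombinant SmNACE at 20 µM NAD+ substrate, used where compounds fluoresce on their own. Inhibitor is tested at 100 µM. Products are separated isocratically on a C18 column (10 mM ammonium phosphate pH 5.5, 1.2% (v/v) acetonitrile, 1 mL/min) and detected at 260 nm. In some runs [adenosine-U-14C]NAD+ is added with radiodetection.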

Schistosoma mansoni [7] = assay: Competitive inhibition of recombinant Schistosoma mansoni NACE by Dixon plot analysis in presence of 1, N6-etheno NAD+
Method in brief: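 Recombinant SmNACE with ε-NAD+ in 10 mM potassium phosphate pH 7.4, 0.05% (w/v) emulphogen, 37 °C. Initial rates are followed fluorometrically as ε-ADP-ribose appears (ex 310 nm, em 410 nm). Three fixed inhibitor concentrations are each combined with ε-NAD+ at 20, 50 and 100 µM, and 1/v is plotted against [I] (Dixon) to assign the inhibition type.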

| SMILES | inhibition [1] | IC50 ([3]; read-out: IC50) | also measured |
| --- | --- | --- | --- |
| Cc1occc1C(=O)NNC(=O)c1ccccc1O | 27.6% | 0.25 µM | IC50 [4]: 120 µM |
| COc1ccccc1CNNC(=O)c1ccoc1C | 0% | 11.6 µM | – |
| Cc1occc1C(=O)N(C)/N=C\c1ccccc1O | – | – | IC50 [3]: ND(Insoluble) |
| C/C(=N/NC(=O)c1ccoc1C)c1ccccc1O | – | – | IC50 [3]: ND(Insoluble) |
| Cc1occc1C(=O)N/N=C\c1cc(Cl)ccc1O | 0% | 0.033 µM | Ratio IC50 [5]: > 1000 |
| COc1ccccc1/C=N\NC(=O)c1ccoc1C | 0% | 67 µM | – |
| COc1ccccc1CCNC(=O)c1ccoc1C | – | – | inhibition (Schistosoma mansoni [2]): 0% |
| Cc1occc1C(=O)NNCc1ccccc1O | 0% | 12.3 µM | – |
| O=C1c2c(O)cc(O)cc2OC(c2ccc(O)c(O)c2)C1O (racemic) | – | – | inhibition (Schistosoma mansoni [6]): > 40%; inhibition (Schistosoma mansoni [2]): > 40% |
| Cc1occc1C(=O)N/N=C\c1cccc(F)c1O | 27.2% | 0.036 µM | Inhibition type (Dixon plot) (Schistosoma mansoni [7]): Active; IC50 [4]: 26 µM |
| COc1cc(O)c(/C=N\NC(=O)c2ccoc2C)c(OC)c1 | 0% | 0.19 µM | – |
| Cc1occc1C(=O)NCCc1ccccc1O | – | 131 µM | – |
| Cc1occc1C(=O)N/N=C\c1cccc(C(C)(C)C)c1O | – | 105 µM | – |
| Cc1occc1C(=O)N/N=C\c1ccccc1 | – | 330 µM | IC50 [4]: 296 µM |
| Cc1cccc(C(=O)NNC(=O)c2ccoc2C)c1O | – | – | IC50 [3]: ND(Insoluble) |
| COc1ccccc1/C=N\N(C)C(=O)c1ccoc1C | – | 513 µM | – |

Second part, led by results:

| inhibition [1] | IC50 ([3]; read-out: IC50) | SMILES | also measured |
| --- | --- | --- | --- |
| 0% | – | Cc1occc1-c1nnc(-c2cc(Cl)ccc2O)o1 | inhibition (Schistosoma mansoni [2]): 0% |
| 0% | 0.032 µM | COc1ccc(/C=N\NC(=O)c2ccoc2C)c(O)c1 | Ratio IC50 [5]: > 1000 |
| 0% | 0.077 µM | Cc1occc1C(=O)N/N=C\c1c(O)cc(Cl)cc1Cl | Ratio IC50 [5]: > 1000 |
| 0% | – | COc1ccc(-c2nnc(-c3ccoc3C)o2)c(O)c1 | inhibition (Schistosoma mansoni [2]): 0% |
| 0% | – | Cc1occc1-c1nnc(-c2ccccc2O)o1 | inhibition (Schistosoma mansoni [2]): 0% |
| 66.7% | 0.15 µM | Cc1occc1C(=O)N/N=C\c1cccc(Cl)c1O | IC50 [4]: 14 µM |
| – | 80 µM | COc1cc(/C=N\NC(=O)c2ccoc2C)ccc1O | IC50 [4]: 103 µM |
| 6.7% | 0.039 µM | Cc1occc1C(=O)NNC(=O)c1cc(Cl)ccc1O | Inhibition type (Dixon plot) (Schistosoma mansoni [7]): Active; Ratio IC50 [5]: > 1000 |
| 0% | 59 µM | Cc1cccc(/C=N\NC(=O)c2ccoc2C)c1O | – |
| 0% | 8.7 µM | Cc1occc1C(=O)N/N=C\c1cccc(O)c1O | – |
| 20% | 0.13 µM | Cc1occc1C(=O)N/N=C\c1ccccc1O | Inhibition type (Dixon plot) (Schistosoma mansoni [7]): Active; Ratio IC50 [5]: > 1000; IC50 [4]: 430 µM |
| 6.7% | 0.074 µM | COc1ccc(C(=O)NNC(=O)c2ccoc2C)c(O)c1 | Inhibition type (Dixon plot) (Schistosoma mansoni [7]): Active; Ratio IC50 [5]: > 1000 |
| 0% | 0.045 µM | COc1ccc(O)c(/C=N\NC(=O)c2ccoc2C)c1 | Ratio IC50 [5]: > 1000 |
| – | 88 µM | Cc1occc1C(=O)N/N=C\c1ccc(O)c(O)c1 | Inhibition type (Dixon plot) (Schistosoma mansoni [7]): Active; IC50 [4]: 109 µM |
